In ChEMBL document CHEMBL4414566, “Cytotoxicity and Anti-inflammatory Properties of Apigenin-Derived Isolaxifolin” (J Nat Prod, 2019):

How the values were obtained:
MDA-MB-231 [1] = assay: Induction of cell cycle arrest in human MDA-MB-231 cells assessed as accumulation of cells at G2/M phase at 17.3 uM incubated for 48 hrs by PI/RNase staining based flow cytometric analysis (reference value: 10.4%); format: functional
In short: (§1)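 Cell-cycle analysis: MDA-MB-231 cells were preincubated 24 h, then treated with 8.6, 12.4 or 17.3 μM for 48 h. Cells were pelleted, fixed in 75% ethanol at −20 °C overnight, and stained with PI/RNase for 15 min in the dark at ambient temperature. About 10 000 cells per well were analyzed by flow cytometry for DNA content.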

MDA-MB-231 [2] = assay: Induction of cell cycle arrest in human MDA-MB-231 cells assessed as accumulation of cells at S phase at 12.4 uM incubated for 48 hrs by PI/RNase staining based flow cytometric analysis (reference value: 39.2%); format: functional; in short: as §1
MDA-MB-231 [3] = assay: Induction of apoptosis in human MDA-MB-231 cells assessed as early apoptotic cells at 12.4 uM incubated for 48 hrs by annexin V-FITC/PI based flow cytometric analysis (Rvb= 0.24%); format: functional
MDA-MB-231 [4] = assay: Induction of mitochondrial membrane potential loss in human MDA-MB-231 cells incubated for 48 hrs by JC1 staining based flow cytometric analysis; format: functional, cell-based
In short: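 MDA-MB-231 cells in DMEM/10% FBS exposed 48 h to 0, 8.6, 12.4 or 17.3 μM. Harvested cells stained with JC-1 for 15 min in the dark, then analysed by flow cytometry. Excitation 488 nm; green emission read at 525 nm, red at 590 nm. Output given as percent green-to-red fluorescence intensity ratio. Triplicate, mean ± SD.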

MDA-MB-231 [5] = assay: Induction of apoptosis in human MDA-MB-231 cells assessed as early apoptotic cells at 8.6 uM incubated for 48 hrs by annexin V-FITC/PI based flow cytometric analysis (Rvb= 0.24%); format: functional

SMILES: CC(C)=CCc1c2c(c(O)c3c(=O)cc(-c4ccc(O)cc4)oc13)C=CC(C)(C)O2 [LAXIFOLIN]
- Activity (MDA-MB-231 [1]): 9.87%
- Activity (MDA-MB-231 [2]): 28.2%
- Activity (MDA-MB-231 [3]): 0.58%
- Activity (MDA-MB-231 [4]): Dose-dependent effect
- Activity (MDA-MB-231 [5]): 0.87%
